This is a sample that favours compounds with a hit; in the whole collection about 1.8% have one here.
PPC-1+TRAIL kill: compounds killing PPC-1 cancer cells with TRAIL present, primary screen, TRAIL potentiator project, ATPLite luminescence, uHTS; PPC-1 cells + TRAIL, ATPLite viability luminescence; 220,000 compounds, 0.41% hits; cell killing (% activity), % at 4 µM or 5 µM;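 active = cell killing above 50% in the first pass at 4 µM, then a duplicate retest at 5 µM averaging 50% or more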
STAT3 activator: IL-6 driven STAT3 reporter potentiators, primary screen, U3A cells, luciferase, luminescence, MLSCN library; IL-6 STAT3-luciferase reporter; 100% = signal with IL-6 EC80 alone; activation (% of control), % at 5.6 µM; 190,000 compounds, 0.91% hits;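 active = activation above the screen-wide mean of compound activation plus 3 SD, cut at about 130% in these data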
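Test system: human U3A cells carrying STAT3-luciferase construct; control set: IL-6-only wells as 100% reference; timing: compound pre-incubation 1 h before IL-6, then 6 h stimulation at 37 °C; also added: IL-6 stimulus at 33 ng/mL final; evaluation: % activation versus median of IL-6-stimulated wells; detection: reporter luminescence signal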
STAT1 inh: STAT1 signaling inhibitors, primary screen, cell-based, HTS, luciferase reporter | NIH 3T3 STAT1-luciferase reporter, IFN-gamma, luminescence | inhibition, % at 5.5 µM | 200,000 compounds, 0.35% hits;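 active = inhibition above a set limit, the mean inhibition across all tested compounds plus 3 SD, cut at about 34% in these data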
STAT3 inh-1: IL-6 driven STAT3 reporter inhibitors, primary screen, U3A cells, luciferase, luminescence, MLSCN library | IL-6 STAT3-luciferase reporter; host cell line lacks STAT1 | 190,000 compounds, 0.89% hits | inhibition, % at 5.5 µM;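 active = inhibition above the mean inhibition across all screened compounds plus 3 SD, cut at about 44% in these data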
TRAIL sens C8: viability loss with TRAIL in NB7+C8 cells, primary screen, TRAIL sensitizer project, cell-based, ATPlite luminescence; inhibition (viability loss, TRAIL sensitization), % at 10 µM; 360,000 compounds, 1% hits;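 active = compounds causing at least 50% loss of cell viability in the single-dose screen, relative to plate controls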
STAT3 inh-2: STAT3 reporter inhibitors, retest of hits, confirmation, U3A cells, luciferase, luminescence. shares compounds with STAT3 inh-1. IL-6 STAT3 luciferase reporter; cell line lacks STAT1. AID 1265, 2008. inhibition, % at 5.7 µM. 1,200 compounds, 45% hits;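 active = inhibition above the hit cutoff computed for the primary STAT3 screen, cut at about 44% in these data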
NFkB inh STAT3ct: NF-kB reporter inhibitors in human cells, confirmation, counter-screen for STAT3 inhibitor project, cell-based, HEK293T, luciferase, TNF-alpha stimulus; shares compounds with STAT3 inh-1; TNF-alpha induced; inhibition, % at 5.7 µM; 1,200 compounds, 36% hits; AID 1308, 2008;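 active = inhibition above the mean of solvent-only control wells plus 3 SD, cutoff set per campaign, cut at about 13% in these data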
STAT1 inh 2: STAT1 reporter inhibitors, IFN-gamma induced, confirmation, counter-screen for STAT3 inhibitor project, cell-based, NIH 3T3, luciferase luminescence | shares compounds with STAT3 inh-1 | NIH 3T3 STAT1-luciferase reporter | inhibition, % at 5.7 µM | 1,200 compounds, 27% hits | AID 1317, 2008;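 active = inhibition above the mean plus 3 SD of solvent-only control wells, limit set per screening run, cut at about 16% in these data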
PPC1 cytotox: cytotoxicity in PPC-1 cells, confirmation, cytotoxicity control for TRAIL apoptosis potentiator project, cell-based, ATP content luminescence; 1,200 compounds, 50% hits; shares compounds with PPC-1+TRAIL kill; cytotoxicity, % at 5 µM; PPC-1 viability, ATPlite luminescence, overnight;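 active = reconfirmed compounds whose average cytotoxicity reaches 50% or more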
Hits are given with their value; n = inactive; x = no result shown.

SMILES	PPC-1+TRAIL kill	STAT3 activator	STAT1 inh	STAT3 inh-1	TRAIL sens C8	STAT3 inh-2	NFkB inh STAT3ct	STAT1 inh 2	PPC1 cytotox
Clc1ccc(Cn2ncc3c(N4CCCCC4)ncnc32)cc1	n	n	n	n	n	x	x	x	x
O=C(COc1ccc(Cl)cc1Cl)Nc1ccc(Cl)cn1	59.4	n	n	66.2	64.7	n	n	n	59.4
Cc1cccc(C(=O)Nc2ccc(N3CCN(c4ccc(C(F)(F)F)cn4)CC3)nc2)c1	n	x	x	x	n	x	x	x	x
CCN(CC)S(=O)(=O)c1ccc2c(c1)nc(SCC(=O)N(C)C1CCS(=O)(=O)C1)n2CC (stereo not given)	x	x	x	x	n	x	x	x	x
Cc1cccc(-n2ncc3c(N4CCOCC4)ncnc32)c1	78.7	n	n	77.7	83.7	62.3	28.2	n	78.3
COc1ccc(/C=C\c2nc(=O)c3ccccc3o2)cc1	60.0	n	n	62.3	60.6	n	n	n	56.6
CC(=O)C1=C(C)NC(SCC(N)=O)=C(C#N)C1c1cccs1 (stereo not given)	n	n	n	n	n	x	x	x	n
CCCCN(C)C(=O)c1cc2cc3ccc(OC)cc3nc2s1	n	n	n	49.9	68.1	n	n	n	n
COc1ccccc1Nc1nnc(SCC2CCCCO2)s1 (stereo not given)	65.0	n	n	63.9	70.5	n	n	n	64.9
COC(=O)c1ccccc1NC(=O)Cn1c(=O)oc2ccc(Cl)cc21	n	n	n	n	n	x	x	x	n
COc1ccc(-n2c(SCC(=O)N3CCCCC3)nnc2-c2cccnc2)cc1	n	n	n	n	n	x	x	x	n
N/C(=N\OC(=O)c1ccc(Cl)cc1)c1ccccn1	n	n	n	87.1	69.3	n	n	n	n
Cc1ccc(NC(=O)N2CCc3ccccc32)cc1	66.8	n	n	55.7	62.6	n	n	n	64.6
O=C(c1cc(-c2ccccc2Cl)nc2ccccc12)N1CCN(c2ccccn2)CC1	x	x	x	x	n	x	x	x	x
O=C(CSc1nnc(-c2ccccc2)o1)Nc1ccccc1F	n	n	n	45.4	59.0	n	n	n	50.8
Nc1nc(Br)c2c(F)cccc2c1-c1ccccc1	n	n	n	46	n	n	n	n	x
COc1ccc(C2SCC(=O)N2c2nnc(C34CC5CC(CC(C5)C3)C4)s2)cc1 (stereo not given)	n	n	n	n	n	x	x	x	x
Cc1ccc(N(C(=O)CNC(=O)c2ccco2)C(C(=O)NC2CCCCC2)c2cccnc2)cc1C (stereo not given)	x	x	x	x	n	x	x	x	x
Cn1c(CNC(=O)Cc2ccc3c(c2)OCO3)nnc1SCc1ccccc1	n	n	n	n	n	x	x	x	n
CC(C)CC(=O)Nc1ccc(-c2cn3ccsc3n2)cc1	71.4	n	n	45.6	82.8	n	n	n	71.0
COc1cc(N)ccc1NC(=O)c1cccs1	n	n	n	n	n	x	x	x	n
O=C(NC1=NCCS1)c1cc2ccccc2o1	58	n	n	64	58	n	n	n	51
Cc1c(C(=O)NC2CCC(C)CC2)oc2ccccc12 (stereo not given)	x	x	x	x	n	x	x	x	x
Cc1cc(C(=O)N/N=C/c2c(C)nn(-c3ccccc3)c2C)n[nH]1	n	x	x	x	n	x	x	x	x
O=C1c2ccccc2C(=O)C1c1ccc2ccccc2n1	83.7	n	n	49.0	83.6	n	41.6	n	80.3
SMILES	PPC-1+TRAIL kill	STAT3 activator	STAT1 inh	STAT3 inh-1	TRAIL sens C8	STAT3 inh-2	NFkB inh STAT3ct	STAT1 inh 2	PPC1 cytotox
Cc1ccc2nc(-c3cccc(N)c3)oc2c1	76	n	n	55	74	n	n	n	75
Cc1ccc(C(=O)n2c(=S)nc3ccccn32)cc1	90.8	n	n	49.6	x	n	n	n	90.3
Cn1c(CN2CCCCC2)nc2cc(NC(=O)c3ccc(Cl)cc3)ccc21	n	n	n	70	n	70	23	n	x
CC(Oc1ccc(Cl)cc1Cl)C(=O)Nc1ccc2oc(-c3ccncc3)nc2c1 (stereo not given)	n	n	n	50	n	50	n	n	x
Cn1cc(C(=O)N/N=C/c2c(O)ccc3ccccc23)ccc1=O	n	n	n	n	n	x	x	x	n
Cc1cc(C)c(C(=O)Cn2nc(C(=O)O)c3ccccc3c2=O)cc1C	n	x	x	x	n	x	x	x	x
Cc1csc(NC(=O)c2cc3c(s2)CCC3)n1	51.1	n	n	69.9	83.5	n	n	n	n
Cc1ccc(-c2cnc3cc(C)nn3c2)cc1	56	n	n	69	68	n	n	n	56
C[C@@H]1CN([C@H](C)CO)C(=O)CCCn2cc(nn2)CO[C@H]1CN(C)C(=O)Nc1ccccc1F	x	x	x	x	n	x	x	x	x
COC(=O)c1ccc2nc(NC(=O)CSCC(=O)OCC(=O)c3ccccc3)sc2c1	n	n	n	n	n	x	x	x	x
Cc1nnsc1C(=O)Nc1ccc(S(=O)(=O)N2CCCCC2C)cc1 (stereo not given)	x	x	x	x	n	x	x	x	x
Cn1cnnc1Sc1ccc(C(=O)OCC(=O)NC2CC2)cc1[N+](=O)[O-]	n	n	n	n	n	x	x	x	n
Nc1nc2ccccc2n1C(=O)c1ccc(F)cc1	50.5	n	n	67.5	81.2	n	n	n	n
O=C(Nc1ccc2c(c1)OCCO2)c1cc2ccccc2o1	57	n	n	66	79	n	n	n	56
